# Experimental data: ChEMBL document CHEMBL4402562, “Discovery of Novel Peptidomimetic Boronate ClpP Inhibitors with Noncanonical Enzyme Mechanism as Potent Virulence Blockers in Vitro and in Vivo” (J Med Chem, 2020)
# Calls of active or inactive are those of the source. The calls are words filed in the database; no cut-off is given here.
# How the values were obtained:
# Staphylococcus aureus [1] = experiment: (§1) Antivirulence activity against methicillin-resistant Staphylococcus aureus ATCC 33591 infected in BALB/c mouse model of skin abscess assessed as reduction in liver histopathological changes at 1.5 to 3 mg/kg injected into shaved area of skin once daily for 4 days measured after 12 hrs post last dose by hematoxylin and eosin staining based optical microscopy; format: functional, organism-based
# How it was run: (§2)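 Same MRSA ATCC 33591 skin-abscess model in female BALB/c mice (n=5/group), 40 µL compound at 1.5 or 3 mg/kg injected into the infected shaved skin once daily for 4 days. On day 4 infected skin and heart, liver, spleen, lung, kidney fixed in 4% paraformaldehyde, embedded, sectioned, H&E stained and examined by microscopy; PBS-treated uninfected and vehicle controls.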
# [2] = target: T1, ATP-dependent Clp protease proteolytic subunit (Staphylococcus aureus (strain NCTC 8325), UniProt Q2G036); experiment: Binding affinity to N-terminal His6-sumo-tagged full length Staphylococcus aureus ClpP expressed in Escherichia coli […] assessed as shifting of melting peak of SaClpP by differential scanning calorimetry analysis
# T1 sequence (Q2G036 whole entry): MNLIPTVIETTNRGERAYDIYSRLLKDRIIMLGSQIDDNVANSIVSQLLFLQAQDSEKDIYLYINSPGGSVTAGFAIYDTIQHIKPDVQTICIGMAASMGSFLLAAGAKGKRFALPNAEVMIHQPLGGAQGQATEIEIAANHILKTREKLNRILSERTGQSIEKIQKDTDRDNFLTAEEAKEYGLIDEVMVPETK
# How it was run: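 DSC: 0.5 mg/mL (25 µM) SaClpP with 100 µM compound or two-fold dilution series, RT; scanned 30-90 °C at 1 °C/min, buffer-buffer scan subtracted; Tm from thermogram peak maximum; single run.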
# Staphylococcus aureus [3] = experiment: Growth inhibition of methicillin-resistant Staphylococcus aureus ATCC 33591 incubated for 18 hrs by broth microdilution method; format: functional; settings: ATCC 33591, 18 h
# How it was run: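 MRSA ATCC 33591 at ~5×10⁵ CFU/mL in MHB with graded compound concentrations vs DMSO; OD600 growth curves over 18 h; three experiments, triplicate wells. MIC by CLSI broth microdilution in CAMHB, 0.5-256 µg/mL, 18 h at 37 °C, lowest concentration with no visible growth.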
# [4] = Toxicity in BALB/c mouse model of skin abscess infected with methicillin-resistant Staphylococcus aureus ATCC 33591 assessed as increase in AST levels at 1.5 to 3 mg/kg injected into shaved area of skin once daily for 4 days; format: organism-based; settings: in vivo, other, 96 h
# How it was run: (§3)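 Infected BALB/c mice (n=5/group) dosed 1.5 or 3 mg/kg into the infected skin once daily for 4 days; blood collected on day 4 and day 14, centrifuged 3,500 rpm 15 min, serum biochemistry analysed.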
# [5] = Cytotoxicity in human HepG2 cells assessed as reduction in cell viability incubated for 24 hrs by MTT assay; format: cell-based
# How it was run: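 MTT assay. HeLa (3×10^3 cells) or HepG2 (4×10^3 cells) seeded in DMEM and grown 24 h, then given compound for a further 24 h. Absorbance read at 570 nm against DMSO wells. GI50 from dose-response fit; three experiments, triplicate wells.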
# Staphylococcus aureus [6] = experiment: Inhibition of virulence-related genes expression in methicillin-resistant Staphylococcus aureus ATCC 33591 assessed as reduction in hla expression at 4 to 16 uM by qPCR analysis relative to control; format: functional, organism-based
# How it was run: (§4)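 Total RNA from 2×10⁸ CFU treated MRSA by liquid-nitrogen freeze-thaw and TRIzol; qPCR relative to gyrB endogenous control; three experiments, triplicate wells.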
# [7] = Inhibition of human ClpP (57 to 277 residues) expressed in Escherichia coli […] pre-incubated for 10 mins before Ac-WLA-AMC addition and measured after 1 hr by fluorescence based assay relative to control
# How it was run: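 hClpP (3.5 μM monomer) in 25 mM Tris-HCl pH 8.0, 100 mM KCl. Preincubated 10 min at RT with inhibitor, two-fold dilutions over 8 steps from 100 μM. Then 100 μM Ac-WLA-AMC, 380/440 nm for 1 h at 37 °C, slopes normalized to DMSO. Thrice, triplicate wells.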
# Staphylococcus aureus [8] = experiment: as §1, with “preservation of skin integrity” for “reduction in liver histopathological changes”; format: functional, organism-based; how it was run: as §2
# Staphylococcus aureus [9] = experiment: Inhibition of Staphylococcus aureus NCTC8325 with delta clpP assessed as reduction in bacteria-induced hemolysis of sheep erythrocytes by measuring hemoglobin release at 0.5 to 64 uM; format: functional, organism-based
# How it was run: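 S. aureus NCTC8325 ΔclpP grown in MHB from OD600 0.05 to ~0.6 at 37 °C, then 8 h with serially diluted inhibitor or DMSO. Culture supernatant mixed 1:1 with 5% sheep erythrocytes, centrifuged 1,500 rpm for 15 min, hemoglobin at 545 nm. Thrice, triplicate tubes.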
# [10] = Inhibition of Pseudomonas aeruginosa ClpP1 expressed in Escherichia coli […] pre-incubated for 10 mins before Suc-LY- AMC addition and measured after 1 hr by fluorescence based assay relative to control
# How it was run: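 PaClpP1 (0.5 μM monomer) in 25 mM Tris-Cl pH 7.5, 150 mM NaCl. Preincubated 10 min at RT with inhibitor, two-fold dilutions over 8 steps from 50 μM. Then 50 μM Suc-LY-AMC, 380/440 nm for 1 h at 37 °C, slopes normalized to DMSO. Thrice, triplicate wells.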
# [11] = Toxicity in BALB/c mouse model of skin abscess infected with methicillin-resistant Staphylococcus aureus ATCC 33591 assessed as effect on total protein levels at 1.5 to 3 mg/kg injected into shaved area of skin once daily for 4 days; format: organism-based; settings: in vivo, other, 96 h; how it was run: as §3
# Staphylococcus aureus [12] = experiment: as §1, with “severe alveolar destruction” for “liver histopathological changes”; format: functional, organism-based; how it was run: as §2
# [13] = target: T2, ATP-dependent Clp protease proteolytic subunit (Staphylococcus aureus (strain NCTC 8325)) (UniProt Q2G036); experiment: Inhibition of ClpP in Staphylococcus aureus NCTC8325 with complemented deltaclpP/pYJ335::clpP (deltaclpP+) assessed as reduction in bacteria-induced hemolysis of sheep erythrocytes by measuring hemoglobin release incubated for 15 mins
# T2 sequence (whole entry): T1 sequence (Q2G036 whole entry)
# How it was run: (§5)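 S. aureus strains grown overnight in MHB, diluted to OD600 0.05, then grown at 37 °C to OD600 ~0.6. Serially diluted inhibitor or DMSO added for 8 h more growth. Supernatant mixed 1:1 with 5% sheep erythrocytes, spun 1,500 rpm for 15 min, hemoglobin read at 545 nm. EC50 by nonlinear fit; thrice, triplicate tubes.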
# [14] = target: T2, ATP-dependent Clp protease proteolytic subunit (Staphylococcus aureus (strain NCTC 8325)); experiment: Inhibition of ClpP in wild type Staphylococcus aureus NCTC8325 assessed as reduction in bacteria-induced hemolysis of sheep erythrocytes by measuring hemoglobin release incubated for 15 mins; how it was run: as §5
# Staphylococcus aureus [15] = experiment: Inhibition of virulence-related genes expression in methicillin-resistant Staphylococcus aureus ATCC 33591 assessed as reduction in RNAIII effector, expression at 16 uM by qPCR analysis relative to control; format: functional; how it was run: as §4
structure (smiles),measurement,setting,value
CC(C)C[C@H](NC(=O)[C@H](Cc1c[nH]c2ccccc12)NC(=O)c1cc(Cl)ccc1Cl)B(O)O,Activity,Staphylococcus aureus [1],Active
same,EC50,[2],1.27 µM
same,MIC,Staphylococcus aureus [3],64 to 128 µg/mL
same,Activity,[4],Toxic
same,GI50 at 24 h,[5],83.4 µM
same,inhibition,Staphylococcus aureus [6],Active
same,IC50,[7],3 to 25 µM
same,Activity,Staphylococcus aureus [8],Active
same,inhibition,Staphylococcus aureus [9],inactive
same,IC50,[10],3 to 25 µM
same,Activity,[11],Non-Toxic
same,Activity,Staphylococcus aureus [12],Active
same,inhibition,[13],Dose-dependent effect
same,inhibition,[14],Dose-dependent effect
same,fold change (FC),Staphylococcus aureus [15],>10
